Source: PubChem
This is a sample that favours compounds with a hit; in the whole collection about 6.4% have one here.
tolC growth inh: growth inhibitors of E. coli tolC mutant, primary screen, strain BW25113 ΔtolC::kan, 384-well | actives 2.2% (n = 65,000) | growth inhibition, % at 10 µM (by protocol) | AID 573, 2007 | OD615;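 active = growth inhibition at or above a cutoff equal to the mean over every tested compound plus 3 SD, cut at about 60% in these data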;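 note: growth measured after 20 h incubation at 37 °C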
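Test system: E. coli BW25113 ΔtolC::kan bacteria | Medium: Kanamycin-containing LB broth (50 µg/mL) | Dosing: One dose of 10 µM final | Times: 20 h incubation with compound, 37 °C | Detection: Optical density read at 615 nm | Read-out basis: Percent growth inhibition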
HUVEC inhibit: inhibitors of HUVEC proliferation, primary screen, cell-based, 384-well; CellTiter-Glo luminescence, 72 h; stronger effect = lower value; viability, % at 10 µM (by protocol); actives 1.1% (n = 86,000);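 active = viability at or below 30%; inactive = viability above 30%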;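 note: 100% = median luminescence of DMSO-only cell control wells on each plate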
H69AR inhibit: proliferation blockers of H69AR lung cancer cells, primary screen, cell-based, human, 86K library | H69AR lung tumor viability, ATP luminescence, 72 h; stronger effect = lower value | viability, % at 10 µM | actives 6% (n = 85,000) | AID 598, 2007;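 active = viability at or below 40%; inactive = viability above 40%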;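 note: multidrug resistant small cell line overexpressing MRP-1 efflux transporter; 100% = mean luminescence of untreated control wells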
Lung fibro prol: antiproliferative effect on LL 47 fibroblasts – human, LL 47 cells, CellTiter-Glo luminescence, primary screen. AID 719, 2007. viability, % at 10 µM. actives 1.1% (n = 85,000). LL 47 human lung fibroblast viability, ATP luminescence; stronger effect = lower value;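 active = viability at or below 50% in the single dose screen; inactive = viability above 50%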;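 note: compound exposure lasted 72 h before the ATP readout; 100% = median luminescence of untreated cell-only wells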
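Test system: LL 47 human lung fibroblasts / Quantity: 1,150 cells in each well / Medium: IMEM growth medium with 15% fetal bovine serum / Incubation: 72 h compound exposure at 37 °C after overnight plating / Detection: CellTiter-Glo luminescence measuring cellular ATP / Read-out: % viability versus median cells-only luminescence / Benchmarks: cell-only wells, no compound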
Jurkat viability: cytotoxicity toward Jurkat T cells, primary screen, cytotoxicity control, cell-based, Jurkat E6.1, 60K MLSMR library; Jurkat E6.1 viability, ATP luminescence, 48 h; inhibition, % at 4 µM; actives 1.2% (n = 56,000); AID 463, 2006;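 active = inhibition above the mean inhibition of all tested compounds plus 3 SD, cut at about 28% in these data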
Ecoli WT expand: growth inhibitors of wild-type E. coli, primary screen, strain BW25113, expanded library, OD600; OD600 absorbance; growth inhibition, % at 100 µM; actives 0.15% (n = 98,000);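 active = growth inhibition above about 50% at one test dose, limit read from the data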;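 note: growth measured after 20 h incubation at 37 °C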
Starred values were filed as active, the others as inactive.

For CC(C)(C)c1cc(C(F)(F)F)nc(SCCCNC(=O)c2ccco2)n1 the results were tolC growth inh 100*, HUVEC inhibit 88, H69AR inhibit 90, Lung fibro prol 91, Jurkat viability 8 and Ecoli WT expand 7.
For Cc1ccc(OCC(=O)Sc2ccc(C)cc2)cc1 the results were HUVEC inhibit 69, H69AR inhibit 17*, Lung fibro prol 97 and Ecoli WT expand -8.
`CC1=C(C(=O)Nc2ccccc2)C(c2cccc([N+](=O)[O-])c2)Nc2nc3ccccc3n21` (centres undefined) gave HUVEC inhibit 91, H69AR inhibit 35*, Lung fibro prol 96 and Ecoli WT expand 0.
For COc1cc(/C=C/c2ccc3cccc(OC)c3n2)c(OC(C)=O)c([N+](=O)[O-])c1 the results were HUVEC inhibit 15*, H69AR inhibit 6.1*, Lung fibro prol 94 and Ecoli WT expand 0.
Cc1ccc(CSc2nc3ccccc3c(=O)n2CCCC(=O)NCc2ccco2)cc1 was read as HUVEC inhibit 58, H69AR inhibit 29*, Lung fibro prol 83 and Ecoli WT expand -3.
Cc1ccc(-n2c(SCC(=O)Nc3ccc4c(c3)OCO4)nnc2-c2cccs2)cc1 was read as tolC growth inh 3, HUVEC inhibit 67, H69AR inhibit 9.2*, Lung fibro prol 33*, Jurkat viability 6 and Ecoli WT expand 0.
For CCOC(=O)CSc1nsc(SCC(=O)OCC)c1C#N the results were HUVEC inhibit 62, H69AR inhibit 96 and Lung fibro prol 85.
`CCCCCOC(=O)Cn1c(SCC(=O)Nc2ccccc2)nc2c1c(=O)[nH]c(=O)n2C` gave tolC growth inh 3, HUVEC inhibit 77, H69AR inhibit 32*, Lung fibro prol 97, Jurkat viability -2 and Ecoli WT expand -2.
COCCN1Cc2cccc(C(=O)Nc3ccc(S(=O)(=O)N4CCCCCC4)cc3)c2C1=O was read as tolC growth inh -6, HUVEC inhibit 47, H69AR inhibit 25*, Lung fibro prol 79 and Jurkat viability -4.
For O=C(CSc1ncc(-c2ccccc2)[nH]1)Nc1ccccc1 the results were HUVEC inhibit 104, H69AR inhibit 98, Lung fibro prol 107 and Ecoli WT expand 1.
For COCCCNc1ncnc2sc3c(c12)CCC(C)C3 (centres undefined) the results were HUVEC inhibit 89, H69AR inhibit 39* and Lung fibro prol 89.
`O=c1c2ccccc2nc2n1-c1ccccc1CCC2` gave tolC growth inh -9, HUVEC inhibit 98, H69AR inhibit 104, Lung fibro prol 105, Jurkat viability -3 and Ecoli WT expand -2.
`OCCN1CCN(Cc2cc(Cl)c3cccnc3c2O)CC1` gave HUVEC inhibit 81, H69AR inhibit 37*, Lung fibro prol 54 and Ecoli WT expand 21.
O=P(c1ccccc1)(c1ccccc1)C1CCCO1 (centres undefined) was read as tolC growth inh -6, HUVEC inhibit 97, H69AR inhibit 92, Lung fibro prol 104, Jurkat viability -3 and Ecoli WT expand 1.
`N#Cc1nc(COc2ccc(Br)cc2)oc1NCCCn1ccnc1` gave tolC growth inh 97*, HUVEC inhibit 90, H69AR inhibit 107, Lung fibro prol 96, Jurkat viability 4 and Ecoli WT expand 38.
Screening O=C(Cc1ccccc1)Nc1ccccc1N1CCN(c2ccccc2)CC1 returned tolC growth inh 63*, HUVEC inhibit 89, H69AR inhibit 85, Lung fibro prol 83, Jurkat viability 1 and Ecoli WT expand 0.
O=C(Cc1ccc(Cl)cc1)Nc1ccc(N2CCN(C(=O)c3ccco3)CC2)c(Cl)c1 was read as tolC growth inh 46, HUVEC inhibit 63, H69AR inhibit 78, Lung fibro prol 95, Jurkat viability 0 and Ecoli WT expand -21.
`O=c1c2c(nc3c(-c4ccc(Cl)cc4)c[nH]n13)CCCC2` gave tolC growth inh 100*, HUVEC inhibit 58, H69AR inhibit 20*, Lung fibro prol 60, Jurkat viability 5 and Ecoli WT expand -2.
`CCCc1cc(=O)[nH]c(Nc2ccc(N3CCCCC3)cc2)n1` gave tolC growth inh 22, HUVEC inhibit 113, H69AR inhibit 88, Lung fibro prol 97, Jurkat viability 8 and Ecoli WT expand 8.
`O=C(Cn1c(=O)oc2cc(S(=O)(=O)N3CCCC3)ccc21)Nc1cccc(C(F)(F)F)c1` gave tolC growth inh 1, HUVEC inhibit 92, H69AR inhibit 38*, Lung fibro prol 99, Jurkat viability 20 and Ecoli WT expand 1.
COc1ccccc1Cc1noc(-c2cc(Cl)ccc2OC)n1 was read as tolC growth inh 19, HUVEC inhibit 99, H69AR inhibit 91, Lung fibro prol 100, Jurkat viability -6 and Ecoli WT expand -7.
For Fc1ccccc1CSc1ncnc2c1oc1ccccc12 the results were tolC growth inh 0, HUVEC inhibit 88, H69AR inhibit 96, Lung fibro prol 104, Jurkat viability -8 and Ecoli WT expand -8.
Screening N#CC1=C(N)NC(SCc2ccc(Cl)cc2)=C(C#N)C12CCCCC2 returned tolC growth inh 7, HUVEC inhibit 45, H69AR inhibit 13*, Lung fibro prol 85 and Ecoli WT expand -5.
For FC(F)(F)c1cc(C(F)(F)F)c2ccc(N/N=C/c3ccccc3)nc2n1 the results were Ecoli WT expand -1.
For CCn1nnnc1SCC(=O)N1c2ccccc2Sc2ccccc21 the results were HUVEC inhibit 81, H69AR inhibit 62 and Lung fibro prol 90.
`CCCCn1c(SCC(=O)Nc2cc(C)on2)nc2ccccc2c1=O` gave tolC growth inh 9, HUVEC inhibit 105, H69AR inhibit 103, Lung fibro prol 101, Jurkat viability -9 and Ecoli WT expand -13.
Screening Cc1onc(-c2ccccc2Cl)c1C(=O)Nc1nnc(Cc2ccc(Cl)cc2)s1 returned HUVEC inhibit 103, H69AR inhibit 91, Lung fibro prol 101 and Ecoli WT expand -13.
Screening COc1ccccc1NC(=O)C1=C(C)Nc2nnnn2C1c1cccc(C)c1 (centres undefined) returned tolC growth inh 6, HUVEC inhibit 74, H69AR inhibit 30*, Lung fibro prol 85, Jurkat viability -2 and Ecoli WT expand 0.
CC(=O)c1cccc(N=C2NC(=O)C(CO)(CO)S2)c1 was read as tolC growth inh 12, HUVEC inhibit 93, H69AR inhibit 91, Lung fibro prol 105 and Ecoli WT expand -11.
Screening CCC1CCCCN1CC(=O)Nc1cc(C)nn1-c1nc(C)cc(C)n1 (centres undefined) returned tolC growth inh 13, HUVEC inhibit 72, H69AR inhibit 19*, Lung fibro prol 81, Jurkat viability 15 and Ecoli WT expand 7.
